Hits are enriched below; roughly 2.5% of the tested compounds scored in any of these assays.
proKLK7 act: proKLK7 (human) activation, primary screen; P49862; purified proKLK7, EDANS-DABCYL substrate fluorescence; 100% is mature enzyme control, 0% vehicle; activation, % at 7 µM; 370,000 compounds, 0.9% hits;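 active = activation above the mean of all tested compounds plus 3 SD, computed per campaign excluding outliers beyond control limits, cut at about 13% in these data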
Target sequence (P49862 whole entry, looked up): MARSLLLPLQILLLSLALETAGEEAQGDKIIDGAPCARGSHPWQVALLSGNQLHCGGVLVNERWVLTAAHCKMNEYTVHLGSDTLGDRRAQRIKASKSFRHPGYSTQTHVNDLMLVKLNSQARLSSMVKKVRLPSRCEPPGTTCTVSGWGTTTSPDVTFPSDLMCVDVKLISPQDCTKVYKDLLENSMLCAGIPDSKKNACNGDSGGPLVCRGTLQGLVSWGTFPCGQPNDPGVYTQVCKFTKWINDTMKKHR
NR2E3 ag-1: activates human photoreceptor nuclear receptor NR2E3 | Q9Y5X4 | GST-NR2E3/biotin-RetCOR TR-FRET, 1536-well | inhibition of corepressor binding, % at 4.78 µM | 320,000 compounds, 0.12% hits | AID 2300;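 active = percent inhibition above the cutoff of mean plus 3 SD of all tested compounds, set per screening campaign, cut at about 20% in these data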
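System: GST-NR2E3 and biotin-RetCOR proteins; probe or stimulus: 7 nM biotin-RetCOR; doses: compound at 4.8 µM, single dose; schedule: Compound–protein incubation for 5 h at 4 °C; detection: time-resolved FRET; read-out: percent inhibition; controls: biotin wells as high control, 0.6% DMSO wells as low control; format: 1536-well plates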
GASC-1 inh: blocks human GASC-1 demethylase activity; Q9H3R0; GST-JMJD2C(1-420) H3K9me3 demethylation, DELFIA europium; inhibition, % at 2.35 µM; 330,000 compounds, 0.069% hits; AID 2099;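 active = more than half of a compound's replicate wells show inhibition beyond 50%, single wells judged on their own value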;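 also: signal counts dimethyl H3K9 product captured on neutravidin plate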
Target sequence (Q9H3R0 1-420 limits assumed): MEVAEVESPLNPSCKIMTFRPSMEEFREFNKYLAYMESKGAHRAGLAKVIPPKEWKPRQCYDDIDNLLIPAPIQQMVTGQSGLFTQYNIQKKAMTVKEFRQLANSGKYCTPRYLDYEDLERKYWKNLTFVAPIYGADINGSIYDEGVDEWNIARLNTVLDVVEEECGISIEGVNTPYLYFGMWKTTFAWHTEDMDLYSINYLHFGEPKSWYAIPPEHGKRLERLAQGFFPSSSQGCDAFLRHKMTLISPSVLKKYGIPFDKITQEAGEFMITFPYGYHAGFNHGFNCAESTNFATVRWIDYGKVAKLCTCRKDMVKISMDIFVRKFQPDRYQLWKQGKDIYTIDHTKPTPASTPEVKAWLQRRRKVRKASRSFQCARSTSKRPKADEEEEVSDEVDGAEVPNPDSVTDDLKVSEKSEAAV
NR2E3 ag-2: agonists of human NR2E3 nuclear receptor. Q9Y5X4. CHO-S Gal4-NCOR/VP16-NR2E3 two-hybrid, luciferase. inhibition of corepressor binding, % at 3.98 µM. 360,000 compounds, 0.35% hits. AID 602229;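 active = inhibition above the mean of all tested compounds plus 3 SD, cut at about 70% in these data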;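 also: higher means lower luciferase signal from less NR2E3 corepressor binding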
ADAM10 inh: inhibitors of human ADAM10 | O14672 | 370,000 compounds, 0.62% hits | AID 720582 | inhibition, % at 7 µM | recombinant ADAM10, EDANS/DABCYL FRET peptide cleavage, 3 h;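 active = inhibition above a per-campaign cutoff equal to the mean of compounds falling between control-based bounds plus 3 SD, cut at about 20% in these data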
ADAM17 inh: ADAM17 inhibition, QFRET primary screen; P78536; 370,000 compounds, 0.83% hits; recombinant ADAM17, EDANS/DABCYL FRET peptide cleavage; inhibition, % at 6.95 µM;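 active = inhibition above the mean of compounds lying between control limits plus 3 SD, set per campaign, cut at about 8.5% in these data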
proKLK7 act conf: confirmation of human kallikrein-7 zymogen activators; shares compounds with proKLK7 act; purified proKLK7, EDANS-DABCYL substrate fluorescence; scaled: vehicle 0, mature enzyme 100; activation, % at 7 µM; 3,200 compounds, 68% hits;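 active = activation, as change over the incubation, above the mean of all tested compounds plus 3 SD, cut at about 13% in these data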
EDANS-DABCYL int: counter-screen for kallikrein-7 activators: EDANS-DABCYL optical interference; shares compounds with proKLK7 act; EDANS-DABCYL substrate fluorescence interference, no enzyme, 4 h; solvent 0%, active enzyme control 100%; activation, % at 7 µM; 3,200 compounds, 80% hits;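 active = activation above the all-compound mean plus 3 SD, ignoring values outside control-based bounds, cut at about 4.8% in these data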;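 also: value is the 4 h activation minus the activation read at time zero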
EDANS interf: optically interferes with EDANS-DABCYL fluorescence, kallikrein-7 activator counter-screen. shares compounds with proKLK7 act. EDANS-DABCYL peptide fluorescence interference, no enzyme. EC50, µM. 250 compounds, 20% hits. AID 720493;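 active = compounds that raise the fluorescence signal in this interference counterscreen, with EC50 at or below 10 µM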;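 also: intact quenched peptide substrate alone read at 355 nm excitation and 520 nm emission; signal is fluorescence gain from T0 to T4 after four hours at room temperature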
Numbers stand for hits; – = inactive; ? = inconclusive; · = no result given.

SMILES	proKLK7 act	NR2E3 ag-1	GASC-1 inh	NR2E3 ag-2	ADAM10 inh	ADAM17 inh	proKLK7 act conf	EDANS-DABCYL int	others
COCCCNC(=O)C[C@H]1C[C@H](C(=O)N2CCOCC2)[C@@]2(CCC3CCCC3)c3[nH]c4cc(-c5ccco5)ccc4c3CCN2C1=O	23	·	·	–	–	–	13	18
c1ccc(Nc2ncnc3sccc23)cc1	–	–	–	–	–	–	·	·
O=C1N(Cc2ccccc2)c2ccccc2C12CCCc1oc(CCc3ccccc3)nc12 (stereo not drawn)	–	·	·	·	–	–	·	·
COC(=O)c1cc(-c2cccc(C(F)(F)F)c2)c(=O)n2c1CCC2	–	·	·	·	–	–	·	·
O=C(CCc1ccccc1)N[C@H]1[C@H](OC(=O)c2cccnc2)CCC[C@@]12C(=O)N(Cc1ccccc1)c1ccccc12	–	·	·	·	–	–	·	·
CC1=CC(=O)C(C(C)C)=C/C1=N\OS(=O)(=O)c1ccc(F)cc1	·	·	·	·	–	–	·	·
O=C(c1cc2c(s1)-c1ccccc1OC2)N1CCCC1	74	–	–	–	–	–	62	69
CCCc1cc(=O)oc2c(CNc3ccc(OCC)cc3)c(O)ccc12	–	–	–	–	–	–	·	·
O=c1cc(-c2ccccc2)c2cc(Cl)c(O)c(CN3CCOCC3)c2o1	–	–	–	–	–	–	·	·
C[C@H]1COc2c(N3CCN(C)CC3)c(F)cc3c(=O)c(C(=O)O)cn1c23	171.7	–	–	–	–	–	54.9	56.2
Cc1cc(N2CCCC2)nc2ccc(NC(=S)NCCCN3CCC(C)CC3)cc12	15	–	–	–	–	–	34	45
CCOC(=O)N(C)[C@H]1C[C@H]2c3[nH]c4cccc(-c5cccc(F)c5)c4c3CCN2C(=O)[C@H]1[C@H](C)O	–	·	·	·	–	–	·	·
COc1ncnc2c1ncn2CCCN1CCN(C(=O)C2CC2)CC1	–	·	·	–	–	–	·	·
COC(=O)c1cc(=O)nc2sc3cc(OC)ccc3n12	29	–	–	–	–	–	22	24
Cc1cc(=O)oc2c3c(cc(OCC(=O)NC4CC4)c12)OC(C)(C)CC3	14.6	–	?	–	–	–	22.1	27.1
COCCN(Cc1cc2cc3c(cc2nc1Cl)OCO3)C(=O)Nc1ccc(OC)cc1	–	–	–	–	–	–	·	·
CCc1cc(=O)oc2c(CNCc3c(F)cccc3Cl)c(O)ccc12	30.1	–	–	–	–	–	41.0	57.2
CCOc1ccccc1C(=O)N/N=C/c1coc2ccc(C)cc2c1=O	23.9	·	–	–	–	–	57.5	54.3
CN(C)c1cccc(/C=C2\CC3(OC(=O)c4ccccc4)CCCN2C3)c1 (stereo not drawn)	–	·	·	·	–	–	·	·
O=C(CCSCc1cccc(F)c1)NCCc1ccccc1	–	–	–	–	–	–	·	·
CC1(C)CC(=O)C2=C(C1)OC(N)=C(C#N)C2c1ccccc1[N+](=O)[O-] (stereo not drawn)	17	–	–	–	–	–	–	13
COc1ccc(/C=C(/CC(=O)NCc2ccc(Cl)cc2)c2nc3ccccc3s2)cc1	28	–	–	–	–	–	68	57	EDANS interf=2.4
CCOC(=O)N1CCC2(CC1)NC(=O)c1ccccc1N2	21	·	·	–	–	–	30	24	EDANS interf=–
CCCCNS(=O)(=O)c1ccc2nc(SCC(N)=O)[nH]c2c1	–	–	–	–	–	–	·	·
C/C=C/c1ccc(OCc2cc(=O)n3cc(C)ccc3n2)c(OC)c1	–	–	–	–	–	–	·	·
SMILES	proKLK7 act	NR2E3 ag-1	GASC-1 inh	NR2E3 ag-2	ADAM10 inh	ADAM17 inh	proKLK7 act conf	EDANS-DABCYL int	others
CN(C)CCCN(C(=O)/C=C/c1cccs1)c1nc2ccc(F)cc2s1	35	–	–	–	–	–	154	232
O=C(CSc1ccc2nc(-c3ccccc3)cn2n1)NCC1CCCO1 (stereo not drawn)	–	–	–	–	–	–	·	·
O=C(c1cc2c(s1)-c1ccccc1OC2)N1CCN(c2ccccc2)CC1	–	–	–	–	–	–	·	·
Nc1nc(=O)n(C2CCC(CO)O2)cc1F (stereo not drawn)	–	·	·	–	–	–	·	·
O=C(COC(=O)c1ccccc1NCCO)Nc1ccc(S(=O)(=O)NC2=NCCCCC2)cc1	23.3	·	·	–	–	–	–	–
COc1ccc(-c2ccc3nnc(SCC(=O)NCC4CCCO4)n3n2)cc1 (stereo not drawn)	22.0	–	–	–	–	–	31.2	17.8	EDANS interf=–
O=C(Cc1ccc([N+](=O)[O-])cc1)N1N=C(C2CC2)CC1(O)C(F)(F)F (stereo not drawn)	–	–	–	–	–	–	·	·
COC(=O)C1=NN(c2ccccc2OC)C2C(=O)N(c3ccccc3OC)C(=O)C12 (stereo not drawn)	15	–	–	–	–	–	–	11
CCOc1ccc(-c2cc(C(=O)N3CCN(C)CC3)c3ccccc3n2)cc1	30.7	–	–	–	–	–	49.0	33.3	EDANS interf=–
O=c1cccc(-c2ccc3ccccc3c2)o1	–	·	·	·	–	–	·	·
COc1ccc(OC)c(/C=N/NC(=O)C(=O)N2CCCCCC2)c1	50.8	–	–	–	–	–	47.8	45.5
CN(C)N=Nc1nc2c(c(=O)n(C)c(=O)n2C)n1CC1CO1 (stereo not drawn)	–	–	–	–	–	–	·	·
CCN(CC)CCNc1ccnc2cc(Cl)ccc12	–	–	–	–	–	–	·	·
COc1ccccc1C=NNC(=O)c1ccncc1	–	·	·	–	–	–	·	·
O=C(c1ccco1)N1CCN(Cc2cc(=O)c(OCc3ccc(F)cc3)co2)CC1	–	–	–	–	–	–	·	·
CC(=O)c1ccc(Sc2ccccc2N)c([N+](=O)[O-])c1	15	–	–	–	–	–	–	–
